Measurements as given in ChEMBL document CHEMBL1145814, “Antiretroviral activity of semisynthetic derivatives of glycopeptide antibiotics” (J Med Chem, 2003).
Values after ≈ are worked out from the molar mass of the structure shown. Values joined by “and” are separate entries in the source; they are usually repeats but may differ in a detail not shown here. Identical values can stand only once.

Tests used:
[1] = organism: Mus musculus; experiment: Minimal inhibitory concentration required to cause a microscopic detectable alteration of C3H/3T3 embryo murine fibroblast cell morphology; format: functional
How it was run: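 Uninfected C3H/3T3 murine embryo fibroblast cultures were exposed to test compound and checked microscopically for changes in cell morphology. The MIC is the concentration causing a microscopically detectable alteration of morphology.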

[2] = test system: CCRF-CEM; experiment: Inhibitory concentration against proliferation of human T-lymphocytic (CEM) cells; format: functional, cell-based
How it was run: (§1)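 (5–7.5) × 10^4 cells per well were incubated with test compound at 37 °C in a humidified CO2 atmosphere. L1210 murine leukemia cells grew for 48 h, and CEM and Molt4/clone 8 human lymphocytes grew for 72 h. Cells were then counted with a Coulter counter. IC50 is the concentration inhibiting proliferation by 50%.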

[3] = test system: Human immunodeficiency virus 2; experiment: Concentration required to protect human T-lymphocytic cells against the cytopathogenicity of HIV-2; format: functional, organism-based
[4] = test system: Human immunodeficiency virus 1; experiment: Effective concentration of compound required to protect human T-lymphocytic cells against the cytopathogenicity of HIV-1; format: functional, organism-based
[5] = test system: L1210; experiment: Inhibitory concentration of compound against proliferation of murine lukemia cells L1210 was determined; format: functional, cell-based; conditions: Mus musculus; how it was run: as §1
[6] = test system: MOLT-4; experiment: Inhibitory concentration of compound against proliferation of human T-lymphocytic cells MOLT-4/C8 was determined; format: functional, cell-based; how it was run: as §1
[7] = organism: Mus musculus; experiment: Effective concentration of compound required to protect C3H/3T3 embryo murine fibroblasts against the MSV induced transformation; format: functional, organism-based; conditions: Mus musculus, C3H/3T3
How it was run: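 Monolayer murine embryo fibroblast C3H/3T3 cultures were infected with Moloney murine sarcoma virus at 75 focus-forming units and cultured with test compound. Transformation was examined microscopically on day 6 postinfection. EC50 is the concentration protecting cells against MSV-induced transformation by 50%.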

Row | Compound | IC50 ([2]; Homo sapiens, CCRF-CEM) | EC50 ([3]; Human immunodeficiency virus 2) | EC50 ([4]; Human immunodeficiency virus 1) | IC50 [5] | IC50 [6] | IC50 ([2]; ccrf-cem) | EC50 [3] | EC50 [4] | MIC [1] | EC50 [7]
1 | CN[C@@H](CC(C)C)C(=O)NC1C(=O)N[C@@H](CC(N)=O)C(=O)NC2C(=O)NC3C(=O)NC(C(=O)N[C@@H](C(=O)O)c4cc(O)cc(O)c4-c4cc3ccc4O)C(O)c3ccc(cc3)Oc3cc2cc(c3O)Oc2ccc(cc2Cl)C1O (stereo not given in full) | > 500 µM | > 250 µM | 50 µM | > 500 µM | > 500 µM |  |  |  | > 100 µM | > 100 µM
2 | CN[C@@H](CC(C)C)C(=O)NC1C(=O)N[C@@H](CC(N)=O)C(=O)NC2C(=O)NC3C(=O)NC(C(=O)N[C@@H](C(=O)O)c4cc(O)cc(O)c4-c4cc3ccc4O)C(O)c3ccc(c(Cl)c3)Oc3cc2cc(c3O)Oc2ccc(cc2Cl)C1O (stereo not given in full) | > 500 µM | > 250 µM | 65 µM | > 500 µM | > 500 µM |  |  |  | > 100 µM | > 100 µM
3 | O=CC(=O)c1[nH]c2ccccc2c1NC1C(=O)NC2Cc3ccc(c(Cl)c3)Oc3cc4cc(c3O)Oc3ccc(cc3Cl)C(O)C3NC(=O)C(NC(=O)C4NC(=O)C(NC2=O)c2cc(O)cc(c2)Oc2cc1ccc2O)c1ccc(O)c(c1)-c1c(O)cc(O)cc1[C@H](C(=O)O)NC3=O (stereo not given in full) | 108 µM | 15 µM | 10 µM | 192 µM | 108 µM |  |  |  | > 100 µM | 4.4 µM
4 | CN(Cc1ccc(Cl)cc1)Cc1c(O)cc2c(c1O)-c1cc(ccc1O)C1NC(=O)C3NC(=O)C4NC(=O)C(Cc5ccc(c(Cl)c5)Oc5cc3cc(c5O)Oc3ccc(cc3Cl)C(O)C(NC1=O)C(=O)N[C@H]2C(=O)O)NC(=O)C(N)c1ccc(O)c(c1)Oc1cc(O)cc4c1 (stereo not given in full) | > 100 µM | 20 µM | 17 µM | > 100 µM | > 100 µM |  |  |  | > 100 µM | 11 µM
5 | CN[C@H](CC(C)C)C(=O)N[C@H]1C(=O)N[C@@H](CC(N)=O)C(=O)N[C@H]2C(=O)N[C@H]3C(=O)N[C@H](C(=O)N[C@H](C(=O)NCc4ccc(-c5ccc(Cl)cc5)cc4)c4cc(O)cc(O)c4-c4cc3ccc4O)[C@H](O[C@H]3C[C@](C)(N)[C@@H](O)[C@H](C)O3)c3ccc(cc3)Oc3cc2cc(c3O[C@@H]2O[C@H](CO)[C@@H](O)[C@H](O)[C@H]2O[C@H]2C[C@](C)(N)[C@@H](O)[C@H](C)O2)Oc2ccc(cc2Cl)[C@H]1O | 8.6 µM | > 10 µM | > 10 µM | 15 µM | 7.7 µM |  |  |  | 4 µM (≈ 7.03 µg/mL) | > 0.8 µM
6 | CN(C)CCCNC(=O)[C@@H]1NC(=O)C2NC(=O)C(NC(=O)C3NC(=O)C4NC(=O)C(Cc5ccc(c(Cl)c5)Oc5cc3cc(c5O)Oc3ccc(cc3Cl)C2O)NC(=O)C(N)c2ccc(O)c(c2)Oc2cc(O)cc4c2)c2ccc(O)c(c2)-c2c1cc(O)c(CNC1C3CC4CC(C3)CC1C4)c2O (stereo not given in full) | > 500 µM |  | 2.5 µM | > 500 µM | > 500 µM | > 250 µM | 8 µM and 22 µM | 4 µM | 20 µM (≈ 28.9 µg/mL) | 12 µM
7 | CNC(=O)[C@@H]1NC(=O)C2NC(=O)C(NC(=O)C3NC(=O)C(CC(N)=O)NC(=O)C(N)C(O)c4ccc(c(Cl)c4)Oc4cc3cc(c4O)Oc3ccc(cc3)C2O)c2ccc(O)c(c2)-c2c1cc(O)c(CNC1C3CC4CC(C3)CC1C4)c2O (stereo not given in full) | > 250 µM | 20 µM | 13 µM | > 250 µM | > 250 µM |  |  |  | > 100 µM | 14 µM
8 | CCCCc1ccc(CNC2C(Oc3c4cc5cc3Oc3ccc(cc3Cl)C(O)C3NC(=O)C(NC(=O)C5NC(=O)C5NC(=O)C(Cc6ccc(cc6)O4)NC(=O)C(NC)c4ccc(O)c(c4)Oc4cc(O)c(Cl)c5c4)c4ccc(O)c(c4)-c4c(cc(O)c(CN5CCN(Cc6ccc(-c7ccccc7)cc6)CC5)c4O)[C@H](C(=O)NCCCN(C)C)NC3=O)OC(C(=O)NCCCN(C)C)C(O)C2O)cc1 (stereo not given in full) | 212 µM | 20 µM | 3.5 µM | 25 µM | 35 µM |  |  |  | 20 µM (≈ 39.3 µg/mL) | > 4 µM
9 | CCCCc1ccc(CNC2C(Oc3c4cc5cc3Oc3ccc(cc3Cl)C(O)C3NC(=O)C(NC(=O)C5NC(=O)C5NC(=O)C(Cc6ccc(cc6)O4)NC(=O)C(NC)c4ccc(O)c(c4)Oc4cc(O)c(Cl)c5c4)c4ccc(O)c(c4)-c4c(O)cc(O)cc4[C@H](C(=O)NCCCN(C)C)NC3=O)OC(C(=O)NCCCN(C)C)C(O)C2O)cc1 (stereo not given in full) | > 250 µM | > 50 µM | 12 µM | 36 µM | 66 µM |  |  |  | > 100 µM | > 20 µM
10 | NC1C(=O)NC2Cc3ccc(c(Cl)c3)Oc3cc4cc(c3O)Oc3ccc(cc3Cl)C(O)C3NC(=O)C(NC(=O)C4NC(=O)C(NC2=O)c2cc(O)cc(c2)Oc2cc1ccc2O)c1ccc(O)c(c1)-c1c(O)cc(O)cc1[C@H](C(=O)NC1C2CC4CC(C2)CC1C4)NC3=O (stereo not given in full) | 123 µM | 6 µM | 7 µM | 30 µM | 26 µM |  |  |  | > 100 µM | 2.1 µM

Further lines, with some results ahead:

Row | IC50 ([2]; Homo sapiens, CCRF-CEM) | EC50 ([3]; Human immunodeficiency virus 2) | EC50 ([4]; Human immunodeficiency virus 1) | IC50 [5] | IC50 [6] | IC50 ([2]; ccrf-cem) | EC50 [3] | EC50 [4] | Compound | MIC [1] | EC50 [7]
11 | 104 µM | 6 µM | 13 µM | 22 µM | 25 µM |  |  |  | O=C(NC1C(=O)NC2Cc3ccc(c(Cl)c3)Oc3cc4cc(c3O)Oc3ccc(cc3Cl)C(O)C3NC(=O)C(NC(=O)C4NC(=O)C(NC2=O)c2cc(O)cc(c2)Oc2cc1ccc2O)c1ccc(O)c(c1)-c1c(O)cc(O)cc1[C@H](C(=O)O)NC3=O)OC12CC3CC(CC(C3)C1)C2 (stereo not given in full) | > 20 µM | 9.8 µM
12 | 30 µM | > 10 µM | > 10 µM | 30 µM | > 10 µM |  |  |  | CCCCCCCCCCNC(=O)[C@H]1NC(=O)[C@H]2NC(=O)[C@H](NC(=O)[C@@H]3NC(=O)[C@H](CC(N)=O)NC(=O)[C@H](NC(=O)[C@@H](CC(C)C)NC)[C@H](O)c4ccc(c(Cl)c4)Oc4cc3cc(c4O[C@@H]3O[C@H](CO)[C@@H](O)[C@H](O)[C@H]3O[C@H]3C[C@](C)(N)C(O)[C@H](C)O3)Oc3ccc(cc3Cl)[C@H]2O)c2ccc(O)c(c2)-c2c(O)cc(O)cc21 (stereo not given in full) | 20 µM (≈ 31.8 µg/mL) | > 4 µM
13 | > 500 µM | > 50 µM | 40 µM | > 500 µM | > 500 µM |  |  |  | CNC1C(=O)NC2Cc3ccc(cc3)Oc3cc4cc(c3O)Oc3ccc(cc3Cl)C(O)C3NC(=O)C(NC(=O)C4NC(=O)C(NC2=O)c2cc(cc(O)c2Cl)Oc2cc1ccc2O)c1ccc(O)c(c1)-c1c(O)cc(O)cc1[C@H](C(=O)O)NC3=O (stereo not given in full) | > 100 µM | 82 µM
14 | 240 µM | 11 µM | 17 µM | 95 µM | 122 µM |  |  |  | COC(=O)[C@@H]1NC(=O)C2NC(=O)C(NC(=O)C(NC(=O)OC(C)(C)C)c3cc(Oc4ccc(CC(NC(=O)OCc5ccccc5)C(=O)O)cc4Cl)c(O)c(c3)Oc3ccc(cc3Cl)C2O)c2ccc(O)c(c2)-c2c1cc(O)c(CNC1C3CC4CC(C3)CC1C4)c2O (stereo not given in full) | > 100 µM | 26 µM
15 | > 100 µM | 5.5 µM | 4 µM | > 100 µM | > 100 µM |  |  |  | CNC(=O)[C@@H]1NC(=O)C2NC(=O)C(NC(=O)C3NC(=O)C(CC(N)=O)NC(=O)C(NC(=O)C(CC(C)C)NC)C(O)c4ccc(c(Cl)c4)Oc4cc3cc(c4O)Oc3ccc(cc3)C2O)c2ccc(O)c(c2)-c2c1cc(O)c(CN1CCN(Cc3ccc(-c4ccccc4)cc3)CC1)c2O (stereo not given in full) | > 100 µM | 12 µM
16 | 106 µM | > 50 µM | 20 µM | 20 µM | > 50 µM |  |  |  | CCCCc1ccc(CN2CCN(Cc3c(O)cc4c(c3O)-c3cc(ccc3O)C3NC(=O)C5NC(=O)C6NC(=O)C(Cc7ccc(cc7)Oc7cc5cc(c7OC5OC(C(=O)O)C(O)C(O)C5N)Oc5ccc(cc5Cl)C(O)C(NC3=O)C(=O)N[C@H]4C(=O)O)NC(=O)C(NC)c3ccc(O)c(c3)Oc3cc(O)c(Cl)c6c3)CC2)cc1 (stereo not given in full) | 100 µM (≈ 163 µg/mL) | 6.9 µM
17 | > 500 µM | 20 µM | 17 µM | > 500 µM | > 500 µM |  |  |  | NC1C(=O)NC2Cc3ccc(c(Cl)c3)Oc3cc4cc(c3O)Oc3ccc(cc3Cl)C(O)C3NC(=O)C(NC(=O)C4NC(=O)C(NC2=O)c2cc(O)cc(c2)Oc2cc1ccc2O)c1ccc(O)c(c1)-c1c(O)cc(O)cc1[C@H](C(=O)O)NC3=O (stereo not given in full) | > 100 µM | 25 µM
18 | > 500 µM | 17 µM | 15 µM | > 500 µM | > 500 µM |  |  |  | CNC(=O)[C@@H]1NC(=O)C2NC(=O)C(NC(=O)C3NC(=O)C4NC(=O)C(Cc5ccc(c(Cl)c5)Oc5cc3cc(c5O)Oc3ccc(cc3Cl)C2O)NC(=O)C(N)c2ccc(O)c(c2)Oc2cc(O)cc4c2)c2ccc(O)c(c2)-c2c(O)cc(O)cc21 (stereo not given in full) | > 100 µM | > 20 µM
19 | 402 µM | 12 µM | 6.5 µM | 500 µM | 225 µM |  |  |  | NCCCCCCCCCCNC(=O)[C@@H]1NC(=O)C2NC(=O)C(NC(=O)C3NC(=O)C4NC(=O)C(Cc5ccc(c(Cl)c5)Oc5cc3cc(c5O)Oc3ccc(cc3Cl)C2O)NC(=O)C(N)c2ccc(O)c(c2)Oc2cc(O)cc4c2)c2ccc(O)c(c2)-c2c(O)cc(O)cc21 (stereo not given in full) | 20 µM (≈ 27.1 µg/mL) | > 4 µM
